Arrestin-AP2 inh: inhibitors of beta-arrestin/AP2 binding, primary screen, biochemical, GPCR trafficking, flow cytometry; 0.31% of 340,000 active; FITC-arrestin peptide / GST-AP2 beads; AP2 beta2 appendage carries R879A mutation; beta-arrestin 1 C-terminal peptide binding to AP2 beta2-adaptin appendage (human); inhibition, % at 10 µM;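 active means inhibition above a set limit, near 3 SD of compounds lacking own fluorescence, cut at about 54% in these data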
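System: GST-tagged AP2 beta2-adaptin appendage (R879A) on 4 µm glutathione beads / Reagent: FITC-arrestin peptide, 50 nM / Detection: HyperCyt-sampled flow cytometry, FL1 channel, ex 488/em 535 nm / Timing: 12 min plus 1 h, RT / Buffer or medium: PBS plus Tween 20 (0.05%) and BSA (0.1%)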
Pemphigus Ab inh: inhibitors of pemphigus antibody binding to DSG3, primary screen, biochemical, bead-based, flow cytometry, scFv-GFP. AID 588358, 2011. 0.48% of 310,000 active. DSG3-coupled beads, scFv-anti-DSG3-GFP binding; hits give low values. binding (percent of control), % at 10 µM. Desmoglein-3 (Homo sapiens), P32926;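 active means binding more than 3 SD below its plate's average and above zero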;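 further: hits lower antibody fragment binding to DSG3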
T cell modulator: modulators of CD8 T cell-vesicle binding, primary screen, mouse 2C CD8+ T cells, flow cytometry | AID 2052, 2009 | 0.068% of 330,000 active | 2C CD8+ T cell-vesicle binding; hits give low values | response (vesicle binding), % at 7 µM;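 active means response, share of CD8 T cells binding vesicles, and their 90th percentile fluorescence all below set limits, cut at about 80% in these data, passing the limit was not always enough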;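 further: values below 100% mean blocked vesicle binding to the CD8+ T cells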
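incubation = binding step 1.5 h, 37 °C, antibody labelling 20 min, ice | test system = 2C mouse CD8+ T cells | read-out basis = percent CD8+ FL2 mean versus row control | controls = Peptide-free naked vesicles (low) and QL9 vesicles with 0.7% DMSO vehicle (high) | detection = flow cytometry of vesicle-bound cells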
HDAC3 inh: HDAC3 deacetylase inhibitors, primary screen, biochemical, fluorescence, cell-free homogeneous. Histone deacetylase 3 (Homo sapiens), O15379. 0.15% of 320,000 active. recombinant HDAC3, fluorogenic peptide/trypsin coupled. inhibition, % at 8.3 µM; in the data active means inhibition above about 26%, passing the limit was not always enough
GASC-1 inh: inhibitors of GASC-1 histone demethylase, primary screen, biochemical, fluorescence, DELFIA europium | Lysine-specific demethylase 4C (Homo sapiens), Q9H3R0 | GST-JMJD2C(1-420) H3K9me3 demethylation | inhibition, % at 2.35 µM | 0.069% of 330,000 active | AID 2099, 2009;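 active means more than half of a compound's replicate wells show inhibition beyond 50%, single wells judged on their own value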;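 further: signal counts dimethyl H3K9 product captured on neutravidin plate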
LANA-H2B inh: blockers of LANA interaction with H2A/H2B – biochemical, FP readout, HTS, primary screen; Protein LANA1 (Human herpesvirus 8 type P (isolate GK18)), Q9QR71; cell-free LANA-H2A/H2B peptide, fluorescence polarization; inhibition, % (concentration not given with the values); 0.6% of 320,000 active; in the data active means inhibition mostly above about 10%, no sharp cut-off; inactive means mostly below about 6.7%
Large screens that a line does not name were inactive. Rows were chosen to be rich in hits. Some 1.6% of all compounds tested hit in one or more screens of this group.

Cc1ccccc1C(=O)NNc1ncnc2c1cnn2C	LANA-H2B inh 26
Cc1cccc([N+](=O)[O-])c1C(=O)O	LANA-H2B inh 19.0
COc1ccc(NC(=O)CN(C)C(=O)c2ccc(S(=O)(=O)Nc3ccccc3C)cc2)cc1	none (no result: T cell modulator, HDAC3 inh, GASC-1 inh, LANA-H2B inh)
Cc1ccc(C(O)P(=O)(OCc2ccccc2)c2ccc(N(C)C)cc2)cc1 (stereo not drawn)	LANA-H2B inh 11 (no result: Pemphigus Ab inh)
COc1ccc(NC(=O)CSc2nc3cccnc3n2C)cc1	LANA-H2B inh 38
CCCC(NC(=O)c1ccc(Br)o1)c1nc2ccccc2[nH]1 (stereo not drawn)	none (no result: Pemphigus Ab inh)
CC(OC(=O)CCC(=O)N1CCN(S(=O)(=O)c2ccc3ccccc3c2)CC1)C(=O)NC(N)=O (stereo not drawn)	none
OC1(c2cccc(F)c2)CCN(Cc2ccncc2)CC1	GASC-1 inh 68.7
COc1ccc(N=Cc2nc(-c3ccccc3)oc2OC(C)=O)cc1	HDAC3 inh 38 (no result: Pemphigus Ab inh)
COc1cc(NS(=O)(=O)c2ccc(NC(=S)NC(=O)c3ccc(F)c(F)c3)cc2)nc(OC)n1	none (no result: Pemphigus Ab inh)
CCN(CC(=O)Nc1c(F)cccc1F)C(=O)CCCOc1ccccc1	none (no result: T cell modulator, HDAC3 inh, GASC-1 inh, LANA-H2B inh)
Cc1ccc(C(=O)c2coc3cc([N+](=O)[O-])c(O)c([N+](=O)[O-])c23)cc1	Pemphigus Ab inh 19.9
COc1ccc(OCCCC(=O)OCC(=O)Nc2sccc2C(N)=O)cc1	none (no result: HDAC3 inh, LANA-H2B inh)
CN(CC(=O)Nc1ccc(Cl)cc1)C(=O)C1CCCC1	Pemphigus Ab inh inconclusive (no result: T cell modulator, HDAC3 inh, GASC-1 inh, LANA-H2B inh)
CCOC(=O)C1CCCN(C(=O)c2cc(CN3C(=O)c4ccccc4C3=O)ccc2OC)C1 (stereo not drawn)	LANA-H2B inh 27.8
COc1ccc(NC2CCCN(C(=O)CCN3Cc4ccccc4C3=O)C2)cc1 (stereo not drawn)	LANA-H2B inh 20.7
O=C(NCc1ccccc1)c1cccc(NS(=O)(=O)c2cccc3cccnc23)c1	none
COc1ccc(N2CCN(C(=S)Nc3ccc(C)cc3)CC2)cc1	HDAC3 inh inconclusive
Clc1ccsc1-c1ccnc(-n2cccc2)n1	none
CCOC(=O)CC1(NC(=O)c2cc(COc3cccc(OC)c3)on2)CCCCC1	Pemphigus Ab inh 81.3
Cc1cc(O)c(C(C)C)cc1C1(c2cc(C(C)C)c(O)cc2C)OC(=O)c2ccccc21	LANA-H2B inh 15
COc1ccc(C2/C=C\CC(NC(=O)OCC3c4ccccc4-c4ccccc43)CC(=O)N2Cc2ccccc2F)cc1 (stereo not drawn)	Pemphigus Ab inh 83 (no result: T cell modulator, HDAC3 inh, GASC-1 inh, LANA-H2B inh)
CC(Sc1nnc(C2CC2)n1C1CC1)C(=O)N(C)C1(C#N)CCCCC1 (stereo not drawn)	none
Cc1ccc(S(=O)(=O)N2CCN(c3ccc(C(F)(F)F)cc3[N+](=O)[O-])CC2)cc1	Pemphigus Ab inh 66.8
O=C(COc1ccccc1Cl)Nc1ccc2oc(=O)ccc2c1	none (no result: Pemphigus Ab inh)
Cc1ccccc1N1CC2=C(C1=O)C(c1ccccc1)NC(=O)N2C (stereo not drawn)	none
Cc1nc(N[C@@H](Cc2c[nH]c3ccccc23)C(=O)O)c2oc3ccccc3c2n1	LANA-H2B inh 18.5 (no result: Arrestin-AP2 inh, Pemphigus Ab inh)
CCCCn1c(N)c(N(CC(C)C)C(=O)CCNC(=O)c2ccc([N+](=O)[O-])cc2)c(=O)[nH]c1=O	none (no result: T cell modulator, HDAC3 inh, GASC-1 inh, LANA-H2B inh)
COC(C(=O)Nc1ccnn1C1CCN(C(=O)c2ccc(C)cc2)CC1)c1ccccc1 (stereo not drawn)	none
O=C(O)/C(=C\c1cccc(OCc2ccccc2)c1)c1ccc(F)cc1	LANA-H2B inh 10
Cn1c(SCC(=O)NCc2ccccc2)nnc1-c1ccc(NC(=O)CCc2ccccc2)cc1	none
O=C(Oc1cccc(NC(=O)c2ccco2)c1)c1cccc(S(=O)(=O)N2CCCC2)c1	GASC-1 inh 52
N/C(=N\OC(=O)/C=C/c1ccccc1)c1ccccn1	none
